# Measured values: paper PMC6092455 (International Journal for Parasitology: Drugs and Drug …, 2018)
# Entries after “also recorded” stand apart in the source; their conditions may differ.
# How the values were obtained:
# [1] = target: T1, B. divergens proteasome β5 subunit (chymotrypsin-like activity) (Babesia divergens, UniProt A0AAD9GDK3); assay: Suc-LLVY-AMC proteasome activity assay with B. divergens crude cell lysates; format: biochemical; settings: for inhibition at 1 µM: read-out: Reduction of Suc-LLVY-AMC measured activity
# T1 sequence (A0AAD9GDK3 69-280): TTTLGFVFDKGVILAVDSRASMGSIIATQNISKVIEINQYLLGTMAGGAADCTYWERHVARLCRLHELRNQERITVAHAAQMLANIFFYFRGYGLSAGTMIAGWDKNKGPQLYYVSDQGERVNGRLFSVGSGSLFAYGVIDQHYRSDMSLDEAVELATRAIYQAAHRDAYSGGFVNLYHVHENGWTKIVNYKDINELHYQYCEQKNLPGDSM
# In short: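 Crude lysate made from B. divergens-infected RBCs (~15% parasitemia): saponin lysis, PBS washes, sonication in 20 mM HEPES pH 8.0, 1 µM E64, 0.03% SDS, 1 mM ATP; pooled from 10 cultures. Lysate pre-incubated 30 min at 37 °C with 1 µM test compound. Then 10 µM Suc-LLVY-AMC added; fluorescence 360/465 nm read every 1 min for 1 h at 37 °C. Run in triplicate.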
# HeLa cells = assay: Cell toxicity assay, HeLa cells; format: cell-based, human; settings: for IC50: Homo sapiens, HeLa, 48 h, read-out: IC50 values, HeLa cells, 48 h, AlamarBlue
# PMJ2R mouse macrophages = assay: Cell viability assay, PMJ2R mouse macrophages; format: cell-based; settings: 200 nM, 48 h
# In short: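 PMJ2R macrophages grown in RPMI 1640 with gentamicin, amphotericin B and 10% heat-inactivated FCS. Serially diluted test compound added to cultures, with 0.004% DMSO in medium as control. Medium changed every 12 h; 48 h at 37 °C, 5% CO₂. Calcein AM (live) and ethidium homodimer III (dead) staining, counted by flow cytometry. Triplicate cultures; mean ± SD; unpaired t-test.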
# B. microti [2] = assay: Treatment of B. microti infected mice; format: in vivo, Babesia microti
# In short: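 Six female BALB/c mice (~20 g) infected i.p. with 150 µl B. microti-infected blood (50% parasitemia, ~800 × 10⁶ infected RBCs). Dosed i.p. daily from 1 to 7 DPI with test compound at 0.75 mg/kg in PBS or with vehicle (150 µl; three mice each). Activity and appearance observed. Parasitemia counted daily to 15 DPI on tail-snip thin smears. AUC (Riemann sums), Cmax and Tmax compared by t-test.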
# B. microti [3] = assay: Pre-treatment of B. microti infected red blood cells prior to mouse infection; format: in vivo, Babesia microti; settings: infected blood pre-treated with 400 nM for 1 h
# In short: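 Infected blood pooled from three B. microti-infected mice (50% parasitemia). Exposed to test compound at 400 nM final, or to matching DMSO, for 1 h at 37 °C, 5% CO₂. Then injected i.p. (150 µl, 800 × 10⁶ infected RBCs) into three treated and three control BALB/c mice. Parasitemia counted daily for 8 DPI on Diff-Quik thin smears; Cmax and Tmax calculated in R.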
# B. microti [4] = assay: Parasitemia in B. microti infected mice treated on 5 and 6 DPI; format: in vivo, Babesia microti; settings: BALB/c mice, 0.75 mg/kg i.p. on 5 and 6 DPI
# In short: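 Eight female BALB/c mice infected i.p. with B. microti-infected blood (150 µl, 50% parasitemia, ~800 × 10⁶ infected RBCs). Test compound at 0.75 mg/kg in PBS, or vehicle, given i.p. on 5 and 6 DPI (four mice per group). Parasitemia read as percent from thin blood smears taken by tail snip; blood collected on 7 DPI.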
# [5] = system: B. microti proteasome (chymotrypsin-like activity); assay: Suc-LLVY-AMC activity assay on B. microti lysates from treated mice; format: in vivo, Babesia microti; settings: mice treated 0.75 mg/kg on 5 and 6 DPI, pooled blood collected 7 DPI
# [6] = rats; ref Yang et al., 2011; cited from earlier work
# [7] = BALB/c mice, 0.75 mg/kg i.p. daily 1-7 DPI
Structure (SMILES),"Reduction of Suc-LLVY-AMC measured activity ([1]; 1 μM inhibitor, pilot experiments (data not shown))",inhibition at 1 µM [1],IC50 (HeLa cells),Fold more potent against B. divergens compared to HeLa (HeLa cells; ratio of IC50 values HeLa / B. divergens ex vivo culture),Toxicity to PMJ2R macrophages (PMJ2R mouse macrophages),Survival rate of PMJ2R cells (PMJ2R mouse macrophages; medium changed every 12 h),Adverse effects on spontaneous activity and physical appearance of mice (B. microti [2]; [7]),Peak parasitemia levels and area under curve (AUC) compared to PBS (B. microti [2]; [7]),"Microscopic appearance of non-parasited RBCs (B. microti [2]; BALB/c mice, 0.75 mg/kg i.p. daily 1-7 DPI (data not shown))","Parasitemia on 5, 6 and 7 DPI compared to untreated control (B. microti [2]; daily intra-peritoneal treatment of infected mice)",Reduction of Cmax (parasitemia) on Tmax (7 DPI) compared to control group (B. microti [3]),"Parasite load (parasitemia, mean) at 5 DPI (B. microti [4]; 5 DPI)","Parasite load (parasitemia, mean) at 7 DPI (B. microti [4]; 7 DPI)",Reduction of Suc-LLVY-AMC activity in B. microti lysates compared to untreated control [5],Plasma clearance [6],Terminal half-life [6],Tissue distribution [6]
CC(C)C[C@H](NC(=O)[C@H](CCc1ccccc1)NC(=O)CN1CCOCC1)C(=O)N[C@@H](Cc1ccccc1)C(=O)N[C@@H](CC(C)C)C(=O)[C@@]1(C)CO1 [Carfilzomib],completely inhibiting this activity,> 90%,59 ± 36 nM,2–3.5 fold,did not show any toxicity; also recorded: did not affect cell viability,71.1%,no adverse effects,significantly reduced,did not change,lower parasitemia,31.2%,47.4 ± 6.3%,41.5 ± 2.9%,33%,195 to 319 mL/min/kg,5 to 20 min,rapid and wide tissue distribution
"CC(C)C[C@H](NC(=O)[C@H](Cc1ccccc1)NC(=O)c1cnccn1)B(O)O [Bortezomib, bortezomib]",,96%,7 ± 1 nM,,,,,,,,,,,,,,
